# Data as given in ChEMBL document CHEMBL1139869, “Design and synthesis of novel quinolinone-3-aminoamides and their alpha-lipoic acid adducts as antioxidant and anti-inflammatory agents” (2007).
# Active and inactive are the calls of the source. No cut-off for these calls is given here.
# What was measured:
# Rattus norvegicus = experiment: Inhibition of carrageenan-induced Fischer 344 rat paw edema at 0.01 mmol/kg, ip; format: functional; details: Fischer 344, ip
# Procedure, shortened: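 Fischer 344 rats (150-200 g), both sexes, pregnant females excluded; 6-15 per group. Paw edema was induced by intradermal injection of 0.1 mL 2% carrageenin in water into the right hind paw. Compound at 0.01 mmol/kg, suspended in water with a few drops of Tween 80, was given ip at the same time. Rats were euthanized at 3.5 h. Injected minus uninjected paw weight was expressed as % inhibition versus water-treated controls. Mean of two experiments.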
# [1] = Antioxidant activity assessed as DPPH reducing activity at 0.1 mM after 20 mins; format: functional; set-up: scale not given: the % may be the effect or the level left
# Procedure, shortened: (§1)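 DPPH in absolute ethanol was mixed with an equal volume of compound in ethanol (0.1 or 0.5 mM); ethanol served as control. Absorbance at 517 nm was read after 20 and 60 min at room temperature. At least triplicate.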
# [2] = Antioxidant activity assessed as DPPH reducing activity at 0.1 mM after 60 mins; format: functional; set-up: scale not given: the % may be the effect or the level left; procedure, shortened: as §1
# [3] = Antioxidant activity assessed as DMSO hydroxyl radical scavenging activity at 0.1 mM; format: functional
# Procedure, shortened: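 Hydroxyl radicals generated by Fe3+/ascorbic acid; reaction mix contained EDTA 0.1 mM, Fe3+ 167 µM, DMSO 33 mM and ascorbic acid 10 mM in 50 mM phosphate buffer pH 7.4, with test compound at 0.1 mM. Incubated 30 min at 37 °C, then stopped with trichloroacetic acid (17% w/v). Formaldehyde from DMSO oxidation was measured by the Nash method at 425 nm. At least triplicate.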
# [4] = Antioxidant activity assessed as DPPH reducing activity at 0.5 mM after 20 mins; format: functional; set-up: scale not given: the % may be the effect or the level left; procedure, shortened: as §1
# [5] = target: T1, Seed linoleate 13S-lipoxygenase-1 (Glycine max) (UniProt P08170); experiment: Inhibition of soybean lipoxygenase at 0.1 mM
# T1 sequence (whole entry): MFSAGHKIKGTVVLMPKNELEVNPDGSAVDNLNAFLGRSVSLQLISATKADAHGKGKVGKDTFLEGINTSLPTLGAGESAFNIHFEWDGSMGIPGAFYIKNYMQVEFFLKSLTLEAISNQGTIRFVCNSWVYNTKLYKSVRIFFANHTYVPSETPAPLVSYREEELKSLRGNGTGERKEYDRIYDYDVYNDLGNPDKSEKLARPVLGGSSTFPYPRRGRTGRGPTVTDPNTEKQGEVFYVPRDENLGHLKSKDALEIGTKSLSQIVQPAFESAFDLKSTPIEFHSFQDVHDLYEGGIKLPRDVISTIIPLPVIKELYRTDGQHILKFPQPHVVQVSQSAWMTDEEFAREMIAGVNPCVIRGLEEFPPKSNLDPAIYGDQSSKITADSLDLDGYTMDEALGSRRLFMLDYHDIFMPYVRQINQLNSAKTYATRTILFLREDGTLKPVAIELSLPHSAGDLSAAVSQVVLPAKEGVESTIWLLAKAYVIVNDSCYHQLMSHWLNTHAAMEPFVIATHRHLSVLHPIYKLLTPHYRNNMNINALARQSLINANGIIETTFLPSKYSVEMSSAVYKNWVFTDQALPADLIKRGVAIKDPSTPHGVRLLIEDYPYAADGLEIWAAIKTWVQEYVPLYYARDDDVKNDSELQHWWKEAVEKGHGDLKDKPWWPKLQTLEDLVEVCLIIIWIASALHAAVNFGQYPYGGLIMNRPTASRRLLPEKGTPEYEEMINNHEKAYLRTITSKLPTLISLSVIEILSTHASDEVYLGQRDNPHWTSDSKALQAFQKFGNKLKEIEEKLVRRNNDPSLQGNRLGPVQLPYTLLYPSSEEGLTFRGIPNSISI
# Procedure, shortened: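 Soybean lipoxygenase solution (1/9 × 10⁴ w/v in saline) was incubated at room temperature with sodium linoleate (0.1 mM) and compound dissolved in ethanol. UV absorbance-based read-out. At least triplicate.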
# [6] = Antioxidant activity assessed as DPPH reducing activity at 0.5 mM after 60 mins; format: functional; set-up: scale not given: the % may be the effect or the level left; procedure, shortened: as §1
inhibition [5] [%],Activity [5],SMILES,inhibition in vivo at 10 µmol/kg (Rattus norvegicus) [%],Activity [1] [%],Activity [2] [%],Activity [3],Activity [4],Activity [6] [%]
58.9,,Nc1ccc(NC(=O)c2c(O)c3ccccc3n(-c3ccccc3)c2=O)cc1,56.4,89,88.3,10%,94.4%,89.2
100,,O=C(CCCCC1CCSS1)Nc1ccccc1NC(=O)c1c(O)c2ccccc2n(-c2ccccc2)c1=O (stereo unspecified),63,9.7,16.1,inactive,11%,28.5
82.3,,NCCNC(=O)c1c(O)c2ccccc2n(-c2ccccc2)c1=O,68.1,7.2,10,78.6%,1.4%,7.9
64,,O=C(CCCCC1CCSS1)NCCCCCCNC(=O)c1c(O)c2ccccc2n(-c2ccccc2)c1=O (stereo unspecified),50,6.2,10.2,inactive,23.9%,29.5
17.6,,NCCCCCCNC(=O)c1c(O)c2ccccc2n(-c2ccccc2)c1=O,68.8,11.6,17.5,27.1%,19.3%,28.1
,inactive,Nc1ccccc1NC(=O)c1c(O)c2ccccc2n(-c2ccccc2)c1=O,48.5,9.4,16.3,98%,21.3%,34.7
66.5,,Cn1c(=O)c(C(=O)NCCNC(=O)CCCCC2CCSS2)c(O)c2ccccc21 (stereo unspecified),48.2,10.9,3.4,67.9%,28.8%,40.1
,inactive,O=C(CCCCC1CCSS1)NCCNC(=O)c1c(O)c2ccccc2n(-c2ccccc2)c1=O (stereo unspecified),45.5,6.4,7.8,0%,inactive,14.1

# More lines, now with the values behind:
SMILES,inhibition [5] [%],Activity [5],inhibition in vivo at 10 µmol/kg (Rattus norvegicus) [%],Activity [1] [%],Activity [2] [%],Activity [3],Activity [4],Activity [6] [%]
Cn1c(=O)c(C(=O)Nc2ccc(N)cc2)c(O)c2ccccc21,50.8,,69.5,90.2,88.1,20.7%,85.1%,83.7
COc1ccc2c(c1)c(CC(=O)O)c(C)n2C(=O)c1ccc(Cl)cc1 [INDOMETHACIN],,,47,,,,,
Cn1c(=O)c(C(=O)NCCN)c(O)c2ccccc21,99.5,,67,5.6,11.5,40.1%,20.9%,37.1
COC(=O)c1c(O)c2ccccc2n(C)c1=O,72.4,,58.8,8.3,7.4,45%,17.5%,18.4
Cn1c(=O)c(C(=O)NCCCCCCN)c(O)c2ccccc21,92.1,,68.5,3.1,8.3,59.3%,13.7%,21.9
COC(=O)c1c(O)c2ccccc2n(-c2ccccc2)c1=O,100,,37.1,9.1,9.1,95%,16.8%,19.3
CC(Cc1ccc(O)c(O)c1)C(C)Cc1ccc(O)c(O)c1 (stereo unspecified),,,,,,,96.5%,98
Cn1c(=O)c(C(=O)Nc2ccccc2N)c(O)c2ccccc21,71.3,,85.3,6,13.5,60.5%,28.8%,41.4
Cc1c(C)c2c(c(C)c1O)CCC(C)(C(=O)O)O2 (stereo unspecified),,,,,,88.2%,,
Cn1c(=O)c(C(=O)NCCCCCCNC(=O)CCCCC2CCSS2)c(O)c2ccccc21 (stereo unspecified),79.1,,53,9.1,13,28.6%,28.4%,38.8
"O=C(O)CCCCC1CCSS1 (stereo not drawn) [LIPOIC ACID, ALPHA]",29.1,,29.6,20.3,27.1,38.6%,5.2%,6.8
